Compound activity (PubChem BioAssay)
The list is not random: actives were taken first. Their share in the collection is about 3.5%.
MEKK2 mut-MEK5 = MEK5 binding signal on mutant MEKK2 PB1, primary screen, biochemical, multiplex bead flow cytometry, Alexa488-MEK5; Alexa488-MEK5 binding to MEKK2 mutant; percent response, % at 10 µM; hit rate 0.35% among 290,000; AID 1530, 2009; in the data active = percent response above about 24%, passing the limit was not always enough
WT yeast gro inh = growth inhibition of WT strain, primary screen, mitochondrial fusion inhibitor project, WT and mutant strains, chemical genetic; inhibition, % at 10 µM; mitochondrial fusion phenotypic screen; AID 1362, 2008; hit rate 2.1% among 190,000; in the data active = inhibition above about 58%; tested in S. cerevisiae
ABCG2 block = ABCG2 efflux pump inhibitors, primary screen, multiplex with ABCB1, IgMXP3 cells, flow cytometry. Broad substrate specificity ATP-binding cassette transporter ABCG2 (Homo sapiens), Q9UNQ0. hit rate 0.1% among 190,000. AID 1325, 2008. JC-1 efflux. inhibition, % at 6.6 µM;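 active = inhibition above 80%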;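 also: 0% = DMSO and 100% = nicardipine control wells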
Target sequence (Q9UNQ0 whole entry, looked up): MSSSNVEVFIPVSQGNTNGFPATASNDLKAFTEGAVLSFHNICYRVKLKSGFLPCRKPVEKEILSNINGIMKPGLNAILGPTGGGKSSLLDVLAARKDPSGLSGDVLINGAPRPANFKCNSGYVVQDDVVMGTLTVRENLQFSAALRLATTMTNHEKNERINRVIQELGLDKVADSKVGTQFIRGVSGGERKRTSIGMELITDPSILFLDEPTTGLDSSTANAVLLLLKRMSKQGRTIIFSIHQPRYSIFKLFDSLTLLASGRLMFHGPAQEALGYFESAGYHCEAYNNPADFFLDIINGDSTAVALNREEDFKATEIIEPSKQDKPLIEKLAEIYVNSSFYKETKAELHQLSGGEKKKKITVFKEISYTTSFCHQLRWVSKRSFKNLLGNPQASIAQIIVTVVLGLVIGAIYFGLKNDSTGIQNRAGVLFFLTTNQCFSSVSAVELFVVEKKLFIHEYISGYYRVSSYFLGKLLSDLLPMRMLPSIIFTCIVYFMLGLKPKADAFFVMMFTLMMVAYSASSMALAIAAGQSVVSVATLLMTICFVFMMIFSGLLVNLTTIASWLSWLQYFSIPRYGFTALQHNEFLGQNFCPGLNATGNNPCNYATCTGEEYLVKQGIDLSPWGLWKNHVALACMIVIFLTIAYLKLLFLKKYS
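Incubation: cells with compound and JC-1, 10 min at 25 °C, rotating, no wash / Test system: IgMXP3 (ABCG2) plus far-red-tagged CCRF-Adr (ABCB1) cells / Compound dosing: one concentration, 6.6 µM final / Also added: JC-1 fluorescent substrate / Evaluation: efflux inhibition in percent versus controls / Detection: flow cytometry, 530 nm JC-1 signal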
ABCB1 inh = ABCB1 efflux pump inhibitors, primary screen, cell-based, multiplex, flow cytometry, ABCG2 counter-screen; AID 1326, 2008; inhibition, % at 6.6 µM; hit rate 0.067% among 190,000; CCRF-Adr cells, JC-1 efflux; ATP-dependent translocase ABCB1 (Homo sapiens), P08183; in the data active = inhibition above about 40%;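 also: 0% = vehicle and 100% = reference inhibitor; higher value means more JC-1 retained so stronger ABCB1 efflux block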
MEKK3 PB1 HTS = modulators of MEKK3-MEK5 PB1 binding, primary screen, biochemical, wildtype MEKK3, multiplex bead flow cytometry, Alexa488-MEK5 | binding response (% of control), % at 10 µM | AID 1529, 2009 | bead-based flow cytometry, Alexa488-MEK5 binding to MEKK3; actives lie on both sides; 0 = blocked by unlabeled MEK5, 100 = vehicle | hit rate 1.4% among 290,000 | Mitogen-activated protein kinase kinase kinase 3 (Homo sapiens), Q99759;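 active = binding response more than 3 SD above or below the average of its plate-row segment, actives on both sides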;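 also: Alexa488 bead fluorescence after subtracting the streptavidin-only scavenger bead signal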
MEKK2wt PB1 HTS = modulators of MEK5 binding to wildtype MEKK2, primary screen, biochemical, multiplex bead flow cytometry, Alexa488-MEK5; Alexa488-MEK5 binding to MEKK2 WT; actives lie on both sides; binding response (% of control), % at 10 µM; hit rate 1.1% among 290,000; Mitogen-activated protein kinase kinase kinase 2 (Homo sapiens), Q9Y2U5; in the data active = binding response below about 67% or above about 130%
MEKK2wt confirm = modulators of MEK5 binding to wildtype MEKK2, confirmation, biochemical, single concentration, multiplex bead flow cytometry; AID 1892, 2009; hit rate 2.4% among 5,900; Alexa488-MEK5 binding to MEKK2 WT; actives lie on both sides; binding response (% of control), % at 10 µM; shares compounds with MEKK3 PB1 HTS; in the data active = binding response below about 16% or above about 210%; inactive = in between
MEKK2mut-MEK5 = mutant MEKK2 PB1-MEK5 binding signal retest – biochemical, single concentration, multiplex bead flow cytometry, confirmation; shares compounds with MEKK3 PB1 HTS; Alexa488-MEK5 binding to MEKK2 mutant; percent response, % at 10 µM; hit rate 2% among 5,900; in the data active = percent response mostly above about 71%, no sharp cut-off; inactive = mostly below about 38%;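 also: higher means compound restores mutant binding toward wildtype level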
MEKK3-MEK5 inh = MEKK3 wild-type PB1 binding to MEK5, inhibitors, confirmation, biochemical, bead multiplex flow cytometry, single concentration, wildtype; shares compounds with MEKK3 PB1 HTS; Alexa488-MEK5 binding to MEKK3; hits give low values; binding response (% of control), % at 10 µM; hit rate 1.8% among 5,900;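 active = binding response below 72% of control, or above a set upper limit, though filed actives all read lower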;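 also: 100% = DMSO only wells and 0% = binding blocked by excess unlabeled MEK5; lower values mean stronger disruption of MEK5 binding to MEKK3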
Starred values were filed as active, the others as inactive; [ ] = remark or other dose.

What do the screens show for `N[C@H]1CONC1=O`?
MEKK2 mut-MEK5: 4; MEKK3 PB1 HTS: 106; MEKK2wt PB1 HTS: 106

What do the screens show for `N=c1c2c(n(Cc3ccc(F)cc3)c3c1CCC3)CCCC2`?
MEKK2 mut-MEK5: -1; WT yeast gro inh: 55; ABCG2 block: 0; ABCB1 inh: 0; MEKK3 PB1 HTS: 102; MEKK2wt PB1 HTS: 102

How did CC(C)n1c(SCC(=O)N2c3ccccc3Sc3ccccc32)nc2c1c(=O)n(C)c(=O)n2C do in these assays?
MEKK2 mut-MEK5: -21; WT yeast gro inh: 13; ABCG2 block: -3; ABCB1 inh: -1; MEKK3 PB1 HTS: 1.0*[inhibitor]; MEKK2wt PB1 HTS: -3.0*[inhibitor]; MEKK2wt confirm: 99; MEKK2mut-MEK5: -3; MEKK3-MEK5 inh: 104

How did Fc1cnc(N2CCOCC2)nc1N1CCOCC1 do in these assays?
MEKK2 mut-MEK5: 0; WT yeast gro inh: -17; ABCG2 block: 6; ABCB1 inh: 0; MEKK3 PB1 HTS: 100; MEKK2wt PB1 HTS: 99

How did NS(=O)(=O)c1cc(C(=O)NCC2CCCCC2)ccc1Cl do in these assays?
MEKK2 mut-MEK5: 10; MEKK3 PB1 HTS: 101; MEKK2wt PB1 HTS: 99

How did COc1ccc(-c2csc3nc(-c4cccnc4)nc(Cl)c23)cc1OC do in these assays?
MEKK2 mut-MEK5: 1; WT yeast gro inh: 63*; ABCG2 block: 3; ABCB1 inh: 1; MEKK3 PB1 HTS: 145*; MEKK2wt PB1 HTS: 105; MEKK2wt confirm: 105; MEKK2mut-MEK5: 10; MEKK3-MEK5 inh: 109

What do the screens show for `COc1ccc(Cc2c(O)nc(SCC(=O)N3CCOCC3)[nH]c2=O)cc1`?
MEKK2 mut-MEK5: 4; MEKK3 PB1 HTS: 107; MEKK2wt PB1 HTS: 109

What do the screens show for `CNC(=O)CSc1nnc(C(C)C)n1C`?
MEKK2 mut-MEK5: 5; WT yeast gro inh: -20; ABCG2 block: 1; ABCB1 inh: 0; MEKK3 PB1 HTS: 136*; MEKK2wt PB1 HTS: 122; MEKK2wt confirm: 93; MEKK2mut-MEK5: -6; MEKK3-MEK5 inh: 96

Results for Cn1c(=O)[nH]c(=O)c2c1nc(SCC(=O)O)n2CCCc1ccccc1 ?
MEKK2 mut-MEK5: 7; MEKK3 PB1 HTS: 100; MEKK2wt PB1 HTS: 105

Results for COC(=O)c1cc(C(=O)NCc2ccccc2)c(=O)[nH]c1C ?
MEKK2 mut-MEK5: -19; WT yeast gro inh: -8; ABCG2 block: 27; ABCB1 inh: -1; MEKK3 PB1 HTS: 3.0*[inhibitor]; MEKK2wt PB1 HTS: 3.0*[inhibitor]; MEKK2wt confirm: 100; MEKK2mut-MEK5: -2; MEKK3-MEK5 inh: 102

How did Cn1c(=O)c2c(nc3sccn32)n(C)c1=O do in these assays?
MEKK2 mut-MEK5: 0; WT yeast gro inh: 6; ABCG2 block: 6; ABCB1 inh: 0; MEKK3 PB1 HTS: 95; MEKK2wt PB1 HTS: 99

Results for O=[N+]([O-])c1ccc(Cl)c(S(=O)(=O)n2ccnc2)c1 ?
MEKK2 mut-MEK5: 28; MEKK3 PB1 HTS: 130*; MEKK2wt PB1 HTS: 118; MEKK2wt confirm: 105; MEKK2mut-MEK5: 4; MEKK3-MEK5 inh: 103
